Screening results: PubChem BioAssay, several laboratories
Only some compounds are listed: those with a hit (about 2.7% of all), similar ones and a draw of the others.
Rev-erbA mod = modulators of Rev-erb alpha DNA binding, primary screen, biochemical, FITC-DNA, fluorescence polarization, uHTS | Nuclear receptor subfamily 1 group D member 1 (Homo sapiens), P20393 | Rev-erbα–FITC-DNA binding, 90 min | activity, % at 10 µM | 370,000 tested, 0.79% active;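 active = activity above about 14%, limit read from the data; passing the limit was not always enough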;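 note: 0% = DMSO wells with 35 nM protein and 100% = DMSO wells with 750 nM protein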
NR2E3 ag-1 = NR2E3 agonists in two-hybrid cells, primary screen, cell-based, luminescence, CHO-S, Gal4-NCOR/VP16-NR2E3. Photoreceptor-specific nuclear receptor (Homo sapiens), Q9Y5X4. luciferase. AID 602229, 2012. 360,000 tested, 0.35% active. inhibition of corepressor binding, % at 3.98 µM;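 active = inhibition above the mean of all tested compounds plus 3 SD, cut at about 70% in these data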;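 note: 0% = DMSO with NR2E3 transfected cells and 100% = cells lacking NR2E3 construct; higher means lower luciferase signal from less NR2E3 corepressor binding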
Target sequence (Q9Y5X4 whole entry, looked up, the tested form may be a part): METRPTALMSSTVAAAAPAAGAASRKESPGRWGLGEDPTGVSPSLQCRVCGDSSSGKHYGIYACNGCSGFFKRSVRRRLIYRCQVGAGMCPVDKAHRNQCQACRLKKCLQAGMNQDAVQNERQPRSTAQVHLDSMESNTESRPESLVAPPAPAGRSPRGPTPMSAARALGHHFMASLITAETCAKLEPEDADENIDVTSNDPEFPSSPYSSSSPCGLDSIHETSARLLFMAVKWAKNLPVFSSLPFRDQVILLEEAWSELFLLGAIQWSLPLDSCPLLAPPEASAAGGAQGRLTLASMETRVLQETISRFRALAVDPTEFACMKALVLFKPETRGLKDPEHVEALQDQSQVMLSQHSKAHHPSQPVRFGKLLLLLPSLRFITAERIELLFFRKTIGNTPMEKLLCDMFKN
MC4R antag cAMP = MC4R antagonists of cAMP signaling, primary screen, cell-based, TR-FRET, antagonist arm of biased-ligand search; 360,000 tested, 0.48% active; MC4R-expressing cells, MTII-stimulated cAMP, LANCE TR-FRET; inhibition, % at 6.5 µM; AID 540295, 2011;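 active = inhibition above its plate's cutoff, the mean of tested wells on that plate plus 3 SD, cut at about 29% in these data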;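 note: 0% = Melanotan II alone and 100% = Melanotan II plus saturating MCL0020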
Target sequence (P32245 whole entry, looked up): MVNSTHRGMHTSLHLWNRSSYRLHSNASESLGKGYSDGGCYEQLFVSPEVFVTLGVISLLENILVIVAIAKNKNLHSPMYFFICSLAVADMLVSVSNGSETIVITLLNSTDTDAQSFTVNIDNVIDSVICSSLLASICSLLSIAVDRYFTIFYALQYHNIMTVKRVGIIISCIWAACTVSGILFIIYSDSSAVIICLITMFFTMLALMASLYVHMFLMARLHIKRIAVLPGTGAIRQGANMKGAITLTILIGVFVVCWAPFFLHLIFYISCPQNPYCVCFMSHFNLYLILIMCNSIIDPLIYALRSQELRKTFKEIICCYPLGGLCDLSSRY
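System: U2OS-MC4R stable cell line; Technique: Eu-cAMP/anti-cAMP TR-FRET, emission 671 nm; Repeats: single well per compound; Also added: Melanotan II; Dosing: one concentration, 6.5 µM nominal; Schedule: 30-min compound, 1-h challenge, 1-h detection, room temperature.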
MC4R ag barr = MC4R agonists recruiting beta-arrestin, primary screen, cell-based, luminescence, agonist arm of biased-ligand search; Melanocortin receptor 4 (Homo sapiens), P32245; U2OS MC4R beta-arrestin complementation; percent of melanotan II response, DMSO zero; activation, % at 8.9 µM; 360,000 tested, 0.98% active; AID 540308, 2011;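 active = activation above a per-plate cutoff, the mean activation of sample wells on that plate plus 3 SD, cut at about 8% in these data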
PG9 binder = binders of HIV-1 gp120 antibody PG9, primary screen, biochemical, TR-FRET; inhibition, % at 6.7 µM; 360,000 tested, 0.43% active; TR-FRET gp120-PG9 antibody binding; AID 624416, 2012; in the data active = inhibition above about 8.5%
NR2E3 ag-2 = inhibitors of NR2E3-RetCOR corepressor binding, primary screen, NR2E3 agonist project, biochemical, TR-FRET, GST-NR2E3, biotin-RetCOR | 320,000 tested, 0.12% active | 1536-well | AID 2300, 2010 | inhibition of corepressor binding, % at 4.78 µM | Photoreceptor-specific nuclear receptor (Homo sapiens), Q9Y5X4;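 active = percent inhibition above the cutoff of mean plus 3 SD of all tested compounds, set per screening campaign, cut at about 20% in these data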;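 note: 0% = DMSO wells and 100% = biotin wells as full block of FRET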
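Material: NR2E3–RetCOR corepressor complex | Quantity: 1.35 nM GST-tagged NR2E3 final | Schedule: 5 h at 4 °C | Replication: Singlicate compound wells | Reagent: RetCOR corepressor, biotinylated, 7 nM | Controls: Biotin wells as high control, 0.6% DMSO wells as low control | Signal: TR-FRET, Eu(K)-anti-GST donor, streptavidin-D2 acceptor, ex 340, em 617/671 nm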
NR2E3 ag conf = NR2E3 agonist confirmation in cells, cell-based, luminescence, CHO-S two-hybrid; AID 624378, 2012; inhibition, % at 3.98 µM; shares compounds with NR2E3 ag-1; CHO-S mammalian two-hybrid NR2E3-NCOR, luciferase luminescence; 2,300 tested, 51% active;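 active = average inhibition above a cutoff equal to the mean inhibition of all tested compounds plus one SD, cut at about 70% in these data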;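 note: 0% = DMSO in NR2E3 cells and 100% = DMSO in cells lacking NR2E3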
VP16 counter = GAL4-VP16 reporter modulators, confirmation, counter-screen for NR2E3 agonist project, cell-based, luminescence, CHO-S, high throughput. shares compounds with NR2E3 ag-1. CHO-S GAL4-VP16 luciferase reporter. inhibition, % at 3.98 µM. 2,300 tested, 29% active;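 active = mean inhibition above a cutoff equal to the average over all tested compounds plus one standard deviation, cut at about 70% in these data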;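 note: luciferase from a UAS reporter driven by GAL4-VP16 transactivation; 0% = DMSO with VP16-transfected cells and 100% = DMSO with cells lacking VP16; higher means less reporter light so more repression of VP16 activity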
The depositor's hits bear a star; / = no result given.

SMILES | Rev-erbA mod | NR2E3 ag-1 | MC4R antag cAMP | MC4R ag barr | PG9 binder | NR2E3 ag-2 | NR2E3 ag conf | VP16 counter
CCOC(=O)C1=C[C@@H](C2CCCCC2)N(S(=O)(=O)c2ccc([N+](=O)[O-])cc2)[C@H]1c1ccccc1 | 2 | 74* | / | / | -4 | / | 52 | 43
O=C(Nc1nc2ccccc2c(=O)s1)c1ccco1 | -5 | 10 | 25 | -1 | 3 | 3 | / | /
CCOC(=O)CSc1nc(C2CC2)cc(-c2ccc(F)cc2)c1C#N | / | -24 | 19 | -2 | -1 | 2 | / | /
Cc1sc2ncnc(NCC3COc4ccccc4O3)c2c1C (centres undefined) | 3 | 92* | 1 | 0 | -1 | -1 | 97* | 89*
O=C(NCCc1ccccc1F)c1ccc2c(c1)OCCO2 | 2 | 72* | 17 | 0 | -2 | 1 | 65 | 41
O=C(/C=C/c1cccs1)c1ccc(NC(=O)c2ccccc2F)cc1 | -1 | -6 | 4 | -2 | 0 | 1 | / | /
CN(Cc1cccc2cnccc12)C(=O)c1cc(COc2ccc(F)cc2F)on1 | 10 | 72* | 0 | -2 | -2 | / | 54 | 55
O=C(O)c1ccc(CS(=O)c2cccc(C(F)(F)F)c2)o1 (centres undefined) | 5 | 11 | -5 | 2 | -3 | 0 | / | /
Cc1cc(CSc2nc(C)cc(=O)[nH]2)c2ncccc2c1 | -2 | 86* | -16 | -3 | -2 | -3 | 94* | 72*
Cc1nn(Cc2ccc(Cl)c(Cl)c2)c(C)c1NC(=O)c1cc(-c2ccco2)on1 | -3 | 51 | 2 | 1 | 0 | 2 | 79* | 66
O=C(c1ccccc1Cl)N(Cc1ccc(Br)cc1)N1C(=O)CCCC1=O | -5 | 8 | 2 | -1 | -1 | 3 | / | /
CC(C)C[C@@H](CNCC(=O)[C@H](CC(C)C)NC(=O)c1[nH]cnc1C(=O)N[C@H](CN)CC(C)C)NC(=O)c1nc[nH]c1C(=O)N[C@@H](Cc1ccccc1)C(=O)O | -5 | -32 | 6 | 0 | -1 | / | / | /
CCN(CC)C(=O)C1CCN(S(=O)(=O)c2ccc3oc4ccccc4c3c2)CC1 | -2 | 77* | 12 | 2 | -4 | 0 | 65 | 58
O=C1CCCN2N=C(SCC(=O)Nc3ccc([N+](=O)[O-])cc3)SC2=N1 | 0 | -10 | 2 | 0 | -2 | 0 | / | /
CCC(c1nnnn1-c1ccc2c(c1)OCCO2)N1CCN(C(C)=O)CC1 (centres undefined) | 5 | -14 | / | / | 0 | / | / | /
CCCNC(=O)C[C@H]1CC[C@H]2[C@@H](COc3ccc(NC(=O)Nc4ccccc4)cc3C(=O)N2C)O1 | 3 | / | / | / | / | / | / | /
COc1ccc(NS(=O)(=O)c2ccc(N3CCOCC3)c(N)c2)cc1 | -6 | 85* | 8 | -1 | 0 | 4 | 90* | 78*
NC(=S)NN=C1c2ccccc2-c2ccccc21 | 7 | 72* | -9 | 0 | -3 | 4 | -4 | -11
Cc1cc(/C=C2/SC(=S)N(c3cccc(Cl)c3)C2=O)c(C)n1-c1cccnc1 | -1 | 63 | 5 | -3 | -1 | 1 | 53 | 66
C/C(=N\NC(=S)NCCc1ccccc1)c1ccc(C)cc1 | 8 | 70 | -4 | -1 | -2 | 2 | 1 | -5
COc1ccc(/C=N/Nc2cc(C)nc(-n3nc(C)cc3C)n2)c(OC)c1 | 1 | 65 | -13 | -4 | 1 | 2 | 8 | 5
NC(=O)c1ncn([C@@H]2O[C@H](CNCc3cnc(N4CCOCC4)nc3)[C@@H](O)[C@H]2O)n1 | 8 | -16 | 7 | 2 | 1 | / | / | /
CC(=O)N1c2ccc(S(=O)(=O)NCCC(=O)N(C)Cc3ccccc3)cc2CC1C (centres undefined) | 2 | -6 | 12 | -2 | -1 | 0 | / | /
CCCC(C)Sc1nc2c([nH]1)c(=S)n(C)c(=O)n2C (centres undefined) | -5 | 82* | -2 | 0 | -2 | / | 44 | 5
O=c1[nH]nnc2c1ncn2C1OC(CO)C(O)C1O (centres undefined) | 0 | 68 | / | / | 3 | / | 59 | 50
SMILES | Rev-erbA mod | NR2E3 ag-1 | MC4R antag cAMP | MC4R ag barr | PG9 binder | NR2E3 ag-2 | NR2E3 ag conf | VP16 counter
Cn1cc([N+](=O)[O-])c(C(=O)Nc2nc(-c3ccc(Cl)cc3)cs2)n1 | 1 | 71* | 1 | 3 | -1 | 2 | 47 | 0
O=S(=O)([N-]c1nc2ccccc2nc1-n1cc[n+](Cc2ccccc2)c1)c1ccccc1 | -7 | -17 | 18 | 0 | -3 | 0 | / | /
Cc1sc2ncnc(SCC#N)c2c1C | -9 | -23 | -26 | 1 | 0 | 1 | / | /
O=C(CSc1nc2ccccc2o1)Nc1ccc(N2CCOCC2)cc1 | 1 | -67 | 2 | -1 | -2 | -3 | / | /
COC(=O)C1CN(C2CCCC2)CCS(=O)(=O)N1Cc1ccc(Cl)cc1 (centres undefined) | -2 | / | / | / | / | / | / | /
Cc1ccccc1NC1=C/C(=N\S(=O)(=O)c2cccs2)c2ccccc2C1=O | -5 | 55 | -16 | -1 | -5 | 5 | 100* | 99*
Nc1nc2c(Br)ccc(Br)c2cc1C(=O)NCc1cccc2ccccc12 | 10 | -15 | / | / | 0 | / | / | /
CCc1ccccc1NC(=O)CN1C(=O)C2CCCN2c2ncc(Cl)cc21 (centres undefined) | -3 | -19 | 0 | 1 | 0 | -2 | / | /
COc1ccccc1N(CC(=O)NCc1ccc(F)cc1)C(=O)CCC(=O)Nc1nccs1 | 2 | -5 | -4 | 3 | -4 | 4 | / | /
O=C(Nc1cccc(C(=O)Nc2cccc(C(F)(F)F)c2)c1)c1ccc(=O)[nH]c1 | 6 | -13 | 9 | 0 | 0 | 4 | / | /
CC1Cc2cc(S(=O)(=O)NCCc3ccccc3)ccc2N1C(=O)C1CC1 (centres undefined) | 1 | 50 | -2 | -2 | -1 | -1 | 71* | 57
Cc1ccc(C)c(S(=O)(=O)Nc2cc3c4c(c2)CCC(=O)N4CCC3)c1 | 6 | 57 | 1 | -2 | -3 | 0 | 28 | -21
Cc1ccc(N/N=C(\C#N)C(=O)c2ccsc2)cc1 | -1 | -27 | -1 | -1 | -3 | -2 | / | /
